Source: PubChem (Broad Institute)
A selection: hits, their analogues and other compounds. The true share with any hit is near 2.4%.
miR-122 sensor = miR-122 Renilla sensor signal increase in Huh7, primary screen, miR-122 inhibitor project, cell-based, single point, plate reader; activation (reporter increase), % at 12.5 µM; Huh7 miR-122 Renilla luciferase sensor, 48 h; neutral wells = 0, positive control = 100; actives 0.3% (n = 340,000);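 active means mean replicate activation score at least 90 and every replicate individually at or above 90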;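 further: higher luciferase means less miR-122 activity so hits act as miR-122 inhibitors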
INS-1E GSIS act = GLuc luminescence reporter in INS-1E cells, primary screen for activators of glucose-dependent secretion of insulin; INS-1E GLuc reporter insulin secretion, 2-3 h; activation, % at 16.6 µM; actives 0.61% (n = 370,000); AID 743287, 2014;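 active means lowest replicate activation of at least 40%, so every replicate reaches that level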
dFosB act-1 = activators of delta FosB homodimer, primary screen, biochemical, fluorescence polarization, TAMRA-CDK5 oligo, single point; Protein FosB (Mus musculus), P13346; purified delta FosB; percent of positive-control signal above neutral wells; activation, % at 25 µM; actives 0.99% (n = 340,000); AID 493131, 2011;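 active means mean activation above about 17%, with every replicate also reaching it, limit read from the data, passing the limit was not always enough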
Target sequence (P13346 whole entry, looked up): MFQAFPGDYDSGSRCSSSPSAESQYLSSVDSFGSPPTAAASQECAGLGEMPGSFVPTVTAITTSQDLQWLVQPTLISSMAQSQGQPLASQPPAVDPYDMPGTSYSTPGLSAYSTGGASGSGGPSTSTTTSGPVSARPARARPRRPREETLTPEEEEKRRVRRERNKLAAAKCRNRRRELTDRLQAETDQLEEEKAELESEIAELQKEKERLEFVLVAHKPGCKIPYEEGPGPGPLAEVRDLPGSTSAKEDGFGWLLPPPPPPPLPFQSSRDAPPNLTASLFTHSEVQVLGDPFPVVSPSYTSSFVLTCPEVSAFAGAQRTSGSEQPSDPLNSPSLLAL
Env fusion inh = inhibitors of HIV-1 Env-driven cell-cell fusion, primary screen, HeLa-JRFL effector, CEM21 target cells, luciferase. actives 1.1% (n = 360,000). inhibition, % at 12.3 µM;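 active means mean replicate inhibition score of at least 50 and every replicate individually at or above 50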
Cneo AK release = Cryptococcus neoformans cell lysis inducers, primary screen, AK release luminescence, single concentration | actives 0.2% (n = 360,000) | lysis activity, % at 15 µM | C. neoformans lysis, adenylate kinase release luminescence, 4 h; normalised: neutral wells 0, clomiphene wells 100;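 active means mean lysis activity across replicates of at least 80%, whatever share of replicates individually reach that level; inactive means mean lysis activity below 80%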
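Material – Cryptococcus neoformans yeast cells · Quantity – 5 × 10^6 yeast cells/mL · Buffer or medium – YPD medium · Compound – single dose · Timing – 4 h static compound exposure, 37 °C, read 1 h post-reagent · Signal – adenylate kinase release luminescence · Read-out basis – lysis from increased AK signal · Benchmarks – Clomiphene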
Rtt109 Vps75 = inhibitors of C. albicans Rtt109/Vps75 HAT, primary screen, biochemical, ThioGlo CoA-SH fluorescence, plate reader; Histone acetyltransferase RTT109 (Candida albicans (strain SC5314 / ATCC MYA-2876)), …; purified Rtt109/Vps75, 4 h; inhibition, % at 34.9 µM; actives 0.16% (n = 330,000); AID 540336, 2011;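 active means inhibition of at least 50% in every replicate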
dFosB act-2 = activators of mouse delta FosB DNA binding, confirmation, biochemical, fluorescence polarization, TAMRA-CDK5 oligo, cherry-picked samples; shares compounds with dFosB act-1; purified delta FosB; normalised: neutral wells 0, positive control 100; activation, % at 24.9 µM; 2,400 tested, under 10 active;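 active means highest replicate activation at or above 34% and every replicate reaching that threshold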;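 further: higher polarization means more probe DNA bound by delta FosB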
Numbers stand for hits; - = inactive; . = no result given; ! = not active in a repeat; [ ] = dose if it differs, or a comment.

SMILES | miR-122 sensor | INS-1E GSIS act | dFosB act-1 | Env fusion inh | Cneo AK release | Rtt109 Vps75 | dFosB act-2
C[C@@H]1CN([C@H](C)CO)S(=O)(=O)c2ccc(-c3ccc(C(=O)N(C)C)cc3)cc2O[C@H]1CN(C)C(=O)Cc1ccccn1 | - | - | . | - | 93.2! | . | .
NC(=O)Cn1c(=O)n(C2CCCCC2)c(=O)c2c3c(sc21)CCCCC3 | - | - | 44 | - | . | - | -
Cc1ccc(S(=O)(=O)Nc2cccc3c2O[C@H](CN(C)S(=O)(=O)c2ccc(C)cc2)[C@H](C)CN([C@@H](C)CO)C3=O)cc1 | . | - | . | . | . | . | .
O=C(Oc1ccc(/C=N/NC(=O)c2ccccn2)cc1)c1cccc(Br)c1 | - | 43.9 | 19.0 | - | - | - | -
COc1ccc(-c2nnc(SCC(=O)c3cc(C)n(Cc4cccs4)c3C)o2)cc1 | - | . | 43 | - | - | - | -
O=C(C[C@H]1CC[C@@H]2[C@H](COC[C@@H](O)CN2Cc2cccc(C(F)(F)F)c2)O1)NCc1ccc(Cl)cc1 | - | - | . | - | 109.8 | . | .
CCC(OCC(O)CN1CCN(CCN2C(=O)c3cccc4cccc(c34)C2=O)CC1)c1ccccc1 (configuration not stated) | . | - | 30 | - | . | - | -
COc1ccc(NC(=O)Nc2ccc3c(c2)C(=O)N([C@H](C)CO)C[C@H](C)[C@H](CN(C)C(=O)Nc2c(C)noc2C)OCCCC[C@H](C)O3)cc1 | - | - | . | - | - | . | .
Cc1cc(Br)cc(Br)c1OCC(=O)NNC(=O)CCC(=O)NCc1ccccc1 | . | - | 25 | - | - | - | -
O=C(C[C@@H]1C[C@@H]2c3cc(NC(=O)CC4CC4)ccc3O[C@@H]2[C@@H](CO)O1)NCc1ccccc1F | - | - | . | . | - | . | .
COc1ccccc1NC(=O)c1ccc(S(=O)(=O)NCc2ccco2)cc1 | - | - | - | - | - | - | .
C[C@H](CO)N1C[C@H](C)[C@H](CN(C)Cc2ccc(C(=O)O)cc2)OCCCC[C@H](C)Oc2ccc(NC(=O)CCCN(C)C)cc2C1=O | - | - | . | - | - | . | .
O=S(=O)(c1ccc(Cl)cc1)N1CCCC(c2nc(-c3ccc(F)cc3)no2)C1 (configuration not stated) | - | - | - | - | - | - | .
COc1ccc(CCNS(=O)(=O)c2ccc(N3CCCC3=O)cc2)cc1 | - | - | - | . | - | - | .
CN1[C@@H]2c3ccc(-c4ccc(F)cc4)c(=O)n3C[C@@H]2[C@@H](CO)[C@@H]1C(=O)NCC1CC1 | - | - | . | . | - | . | .
O=C(COc1ccc(Br)cc1)Nc1ccccc1C(=O)NC1CC1 | - | - | 28.8 | - | . | - | -
O=C(Nc1cccnc1Cl)c1cc(-c2cccc(O)c2)on1 | - | - | 55 | - | - | - | -
CO[C@H]1CN(C)C(=O)c2ccc(NC(=O)Nc3cccc(F)c3)cc2OC[C@H](C)NC[C@H]1C | . | - | . | 75.5[16.7 µM] | - | . | .
CC(=O)Nc1ccc(NC(=O)C2CCCN(S(=O)(=O)c3ccc(-n4cnnn4)cc3)C2)cc1 (configuration not stated) | - | - | 23.0 | - | - | - | -
COc1ccc2c(Cl)c(C(=O)N/N=C/c3ccc4c(c3)OCO4)sc2c1 | - | . | 34 | . | - | - | -
C[C@H](CO)N1C[C@H](C)[C@@H](CN(C)S(C)(=O)=O)Oc2cc(C#Cc3ccccc3)ccc2S1(=O)=O | 130[16.7 µM] | - | . | - | 91 | . | .
CCOC(=O)[C@]12CCCC=C1N(CCC1=CCCCC1)C(=O)[C@H](CC(=O)NCCC(C)C)C2 | . | - | . | - | . | . | .
COc1ccc(-c2nc(-c3ccccn3)ncc2S(C)(=O)=O)cc1 | . | - | - | - | . | - | .
CCOC(=O)[C@]12CCCC=C1N(CCc1ccc(OC)c(OC)c1)C(=O)[C@H](CC(=O)NCc1ccccc1)C2 | . | . | . | - | . | . | .
Cc1ccc(CNC(=S)Nc2ccc(NS(=O)(=O)c3ccc(C)cc3)cc2)cc1 | - | - | 19 | - | - | - | -
C[C@@H]1CN([C@@H](C)CO)C(=O)c2cc(NC(=O)Cc3ccccc3)ccc2O[C@@H]1CN(C)C(=O)Nc1ccc2c(c1)OCO2 | - | - | . | - | - | . | .
